The values that follow come from ChEMBL document CHEMBL2086328, “¹⁸F-labeled 2-phenylquinoxaline derivatives as potential positron emission tomography probes for in vivo imaging of β-amyloid plaques” (Eur J Med Chem, 2012).

Activity calls are given as the source filed them. The rule behind the calls is not given here.

Assay [1] in a line: Binding affinity to beta-amyloid.
Assay [2] can be described thus: Displacement of [125I]IMPY from amyloid beta (1 to 42) after 2 hrs by gamma counting. The gist of the method:
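Competition binding against [125I]IMPY (radiochemical purity >95%) on Aβ1-42 aggregates with 1% BSA solution; inhibitor 10^-4–10^-9.5 M; 37 °C, 2 h. Free and bound separated by vacuum filtration on GF/B filters, three PBS washes (0.02 M, pH 7.4, room temperature); filters gamma-counted. Three repeats; IC50 fitted, Ki from Cheng–Prusoff.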

The species named for the next assay is Mus musculus. The assay is described as follows: Binding affinity to beta-amyloid in APPswe/PSEN1 transgenic C57BL6 mouse model brain at 1.85 MBq/[…] after 1 hr by thioflavin-S based autoradiography. The conditions noted are these: 1.85 M, tested as the 18F-labelled form. The essentials:
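Transgenic mouse brain sections deparaffinized, then incubated with 18F tracer (1.85 MBq/200 µL) for 1 h at room temperature. Washed in 40% EtOH, phosphor-imaged after 2 h exposure. Same sections then stained with 0.125% thioflavin-S in 10% EtOH for 3 min and imaged by fluorescence (excitation 405 nm, long-pass 505 nm).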

Assay [3] deals with Amyloid-beta precursor protein (Homo sapiens) (UniProt P05067). Description: Binding affinity to beta-amyloid in Alzheimer's disease patient brain at 1.85 MBq/[…] after 1 hr by thioflavin-S based autoradiography. The conditions noted are these: 1.85 M, tested as the 18F-labelled form. The gist of the method:
(§1)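 Paraffin human temporal-lobe sections (5 µm; AD case or control) deparaffinized through xylene and graded ethanol, then PBS (0.2 M, pH 7.4) for 30 min. Incubated with 18F tracer (1.85 MBq/200 µL), 1 h, room temperature; washed in 40% EtOH, rinsed in water; phosphor plate exposure 2 h.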

The target is the same in assay [4]. The assay is described as follows: Binding affinity to beta-amyloid in normal human brain at 1.85 MBq/[…] after 1 hr by thioflavin-S based autoradiography. Particulars: 1.85 M, tested as the 18F-labelled form. The essentials:
as §1

Chain of Amyloid-beta precursor protein (Homo sapiens) (P05067 whole entry): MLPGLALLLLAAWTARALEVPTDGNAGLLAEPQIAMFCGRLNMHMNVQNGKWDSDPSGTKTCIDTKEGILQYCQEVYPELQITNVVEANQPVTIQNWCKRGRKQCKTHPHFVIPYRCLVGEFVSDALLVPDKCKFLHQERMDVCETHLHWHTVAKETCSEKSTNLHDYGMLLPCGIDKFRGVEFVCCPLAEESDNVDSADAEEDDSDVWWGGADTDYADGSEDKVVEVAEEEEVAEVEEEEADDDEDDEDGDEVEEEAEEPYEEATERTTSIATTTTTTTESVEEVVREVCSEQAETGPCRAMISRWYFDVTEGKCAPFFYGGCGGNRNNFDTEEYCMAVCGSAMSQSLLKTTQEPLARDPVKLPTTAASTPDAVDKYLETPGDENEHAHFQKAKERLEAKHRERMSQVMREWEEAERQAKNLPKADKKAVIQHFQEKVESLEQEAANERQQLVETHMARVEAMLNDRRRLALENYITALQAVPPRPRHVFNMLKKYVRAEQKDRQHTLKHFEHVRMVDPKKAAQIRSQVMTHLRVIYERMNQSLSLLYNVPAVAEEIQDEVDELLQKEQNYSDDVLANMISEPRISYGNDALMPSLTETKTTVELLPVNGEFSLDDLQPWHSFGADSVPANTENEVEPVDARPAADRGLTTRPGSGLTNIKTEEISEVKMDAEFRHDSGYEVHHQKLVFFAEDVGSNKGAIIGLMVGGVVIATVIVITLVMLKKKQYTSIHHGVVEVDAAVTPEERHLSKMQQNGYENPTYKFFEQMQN

In the case of `[11CH3]Nc1ccc(-c2nc3ccc(O)cc3s2)cn1`, the affinity in assay [1] corresponds to a Ki of 1.7 nM.
`CNc1ccc2nc(-c3ccc(OCCOCCOCCF)cc3)cnc2c1`: in assay [2], the Ki (commonly the dissociation constant of the complex between target and ligand, obtained from inhibition or displacement) was 5.3 nM. The outcome (in the assay listed under Mus musculus; in assay [3]) was Active. Also, the outcome in assay [4] was inactive.
Turning to `CNc1ccc2nc(-c3ccc(OCCF)cc3)cnc2c1`, the Ki in assay [2] was found to be 10 nM. For the same molecule, the result (in the assay listed under Mus musculus; in assay [3]) was Active. The outcome in assay [4] was inactive.
As to `CNc1ccc(/C=C/c2ccc(OCCOCCOCC[18F])cc2)cc1` [FLORBETABEN F18], in assay [1], the Ki was 2.22 nM.
